Legend:
[1] = AUC (0 to 12 hrs) in fasting healthy human at 100 mg, po administered every 12 hrs measured between 72 to 84 hrs postdose; assay type: ADME, organism-based; set-up: dose 100 mg, time < 12 hr, route oral; conditions: plasma
Summary of the method: (§1)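 Six healthy men per cohort dosed orally q12h for seven doses. Morning doses given after 8-h fast, with fasting until 1 h post-dose. After the final dose (72 h after the first) plasma was sampled predose and 0.5–24 h. Validated HPLC-MS/MS assay. Noncompartmental parameters (log-linear trapezoidal AUC) from all time points, summarized per cohort.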

[2] = Tmax in fasting healthy human at 400 mg, po administered every 12 hrs; assay type: ADME, organism-based; conditions: in vivo
Summary of the method: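 Six healthy male volunteers per cohort received seven oral doses q12h. Morning doses followed an 8-h fast, with fasting continued until 1 h post-dose. After the final dose (72 h after the first), plasma was sampled pre-dose and at 0.5–24 h, and assayed by validated HPLC-MS/MS. Tmax came from individual noncompartmental analysis, summarized per cohort.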

[3] = test system: Homo sapiens; test: Decrease in CD4 cell count in fasting healthy human at 100 mg, po administered every 12 hrs measured after 24 hrs relative to baseline; assay type: functional; set-up: scale not given: the % may be the effect or the level left
Summary of the method: (§2)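 CD4+ counts drawn before the first dose and at 2, 4, 6, 8 and 24 h after the final (seventh) q12h oral dose in fasting healthy men. Each post-dose value divided by the baseline value to give a ratio. Deviation from no effect tested by Wilcoxon rank sum, dose trend by Jonckheere-Terpstra.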

[4] = test system: Homo sapiens; test: AUC ( 0 to infinity) in fasting healthy human at 200 mg, po administered as single dose after 12 hrs; assay type: ADME, organism-based, Plasma; set-up: dose 200 mg, route oral, time infinity; conditions: in vivo
Summary of the method: (§3)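 Healthy male volunteers, three per cohort, one oral dose after 8-h overnight fast, fasting kept until 1 h post-dose. Plasma sampled predose and at 0.5, 1, 1.5, 2, 3, 4, 6, 8, 12, 16, 20, 24 h. Levels by validated HPLC-MS/MS (liquid-liquid extraction, positive-ion electrospray). Noncompartmental analysis, log-linear trapezoidal AUC, summarized per cohort.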

[5] = test system: Homo sapiens; test: Apparent volume of distribution in fasting healthy human at 200 mg, po administered every 12 hrs; assay type: ADME, organism-based; conditions: in vivo; summary of the method: as §1
[6] = test system: Homo sapiens; test: Half life in fasting healthy human at 200 mg, po administered every 12 hrs; assay type: ADME, organism-based; conditions: in vivo; summary of the method: as §1
[7] = test system: Homo sapiens; test: Decrease in CD4 cell count in fasting healthy human at 400 mg, po administered every 12 hrs measured after 24 hrs relative to baseline; assay type: functional; set-up: scale not given: the % may be the effect or the level left; summary of the method: as §2
[8] = Cmax in fasting healthy human at 50 mg, po administered as single dose; assay type: ADME, organism-based; set-up: dose 50 mg, route oral; conditions: in vivo; summary of the method: as §3
[9] = Drug level in fasting healthy human at 100 mg, po administered as single dose after 12 hrs; assay type: ADME, organism-based; conditions: in vivo, read-out: Drug uptake; summary of the method: as §3
[10] = Cmax in fasting healthy human at 200 mg, po administered every 12 hrs; assay type: ADME, organism-based; set-up: dose 200 mg, route oral; conditions: in vivo; summary of the method: as §1
[11] = Tmax in fasting healthy human at 400 mg, po administered as single dose; assay type: ADME, organism-based; conditions: in vivo
Summary of the method: (§4)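 Healthy male volunteers, three per cohort, took one oral dose after an 8-h overnight fast and stayed fasting until 1 h post-dose. Tmax came from per-subject noncompartmental analysis, summarized by cohort.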

[12] = test system: Homo sapiens; test: Half life in fasting healthy human at 100 mg, po administered every 12 hrs; assay type: ADME, organism-based; conditions: in vivo; summary of the method: as §1
[13] = test system: Homo sapiens; test: AUC ( 0 to infinity) in fasting healthy human at 100 mg, po administered as single dose after 12 hrs; assay type: ADME, organism-based, Plasma; set-up: dose 100 mg, route oral, time infinity; conditions: in vivo; summary of the method: as §3
[14] = test system: Homo sapiens; test: Half life in fasting healthy human at 400 mg, po administered every 12 hrs; assay type: ADME, organism-based; conditions: in vivo; summary of the method: as §1
[15] = test system: Homo sapiens; test: AUC ( 0 to infinity) in fasting healthy human at 400 mg, po administered as single dose after 12 hrs; assay type: ADME, organism-based, Plasma; set-up: dose 400 mg, time infinity, route oral; conditions: in vivo; summary of the method: as §3
[16] = Terminal half life in dog; assay type: ADME, organism-based, Canis lupus familiaris; conditions: in vivo
[17] = Drug level in fasting healthy human at 400 mg, po administered every 12 hrs measured after 72 hrs; assay type: ADME, organism-based; conditions: in vivo, read-out: Drug uptake; summary of the method: as §1
[18] = test system: Homo sapiens; test: Apparent volume of distribution in fasting healthy human at 400 mg, po administered as single dose after 12 hrs; assay type: ADME, organism-based; conditions: in vivo; summary of the method: as §3
[19] = Cmax in fasting healthy human at 100 mg, po administered as single dose; assay type: ADME, organism-based; set-up: dose 100 mg, route oral; conditions: in vivo; summary of the method: as §3
[20] = test system: Homo sapiens; test: Apparent volume of distribution in fasting healthy human at 100 mg, po administered every 12 hrs; assay type: ADME, organism-based; conditions: in vivo; summary of the method: as §1
[21] = Drug level in fasting healthy human at 100 mg, po administered every 12 hrs measured after 84 hrs; assay type: ADME, organism-based; conditions: in vivo, read-out: Drug uptake; summary of the method: as §1
[22] = Drug level in fasting healthy human at 200 mg, po administered every 12 hrs measured after 72 hrs; assay type: ADME, organism-based; conditions: in vivo, read-out: Drug uptake; summary of the method: as §1
[23] = Drug level in fasting healthy human at 400 mg, po administered every 12 hrs measured after 84 hrs; assay type: ADME, organism-based; conditions: in vivo, read-out: Drug uptake; summary of the method: as §1
[24] = Cmax in fasting healthy human at 400 mg, po administered every 12 hrs; assay type: ADME, organism-based; set-up: dose 400 mg, route oral; conditions: in vivo; summary of the method: as §1
[25] = Tmax in fasting healthy human at 50 mg, po administered as single dose; assay type: ADME, organism-based; conditions: in vivo; summary of the method: as §4
[26] = Cmax in fasting healthy human at 200 mg, po administered as single dose; assay type: ADME, organism-based; set-up: dose 200 mg, route oral; conditions: in vivo; summary of the method: as §3
[27] = AUC (0 to 12 hrs) in fasting healthy human at 400 mg, po administered every 12 hrs measured between 72 to 84 hrs postdose; assay type: ADME, organism-based; set-up: time < 12 hr, dose 400 mg, route oral; conditions: plasma; summary of the method: as §1

AUC at 12 h [1]: 937 ng·h/mL
Tmax [2]: 1.8 h
AUC [4]: 1695 ng·h/mL
Vd [5]: 1923 L
t1/2 [6]: 11.2 h
Cmax [8]: 159 ng/mL
concentration at 12 h [9]: 2.1 ng/mL
Cmax [10]: 793 ng/mL
Tmax [11]: 1.5 h
t1/2 [12]: 15.9 h
AUC [13]: 358 ng·h/mL
t1/2 [14]: 12 h
AUC [15]: 6716 ng·h/mL
half-life [16]: 10 h
concentration at 72 h [17]: 122 ng/mL
Vd [18]: 918 L
Cmax [19]: 276 ng/mL
Vd [20]: 2663 L
concentration at 84 h [21]: 12 ng/mL
concentration at 72 h [22]: 31 ng/mL
concentration at 84 h [23]: 137 ng/mL
Cmax [24]: 2300 ng/mL
Tmax [25]: 1.5 h
Cmax [26]: 995 ng/mL
AUC at 12 h [27]: 7660 ng·h/mL
Compound: NCCCCN(Cc1nc2ccccc2[nH]1)[C@H]1CCCc2cccnc21 [MAVORIXAFOR]
Activity [3]: 80%
Activity [7]: 80%

From ChEMBL document CHEMBL1150800, “Multiple-dose escalation study of the safety, pharmacokinetics, and biologic activity of oral AMD070, a selective CXCR4 receptor inhibitor, in human subjects” (Antimicrob Agents Chemother, 2007)
